Measured values from ChEMBL document CHEMBL4325828, “The Design, Synthesis, and Characterizations of Spore Germination Inhibitors Effective against an Epidemic Strain of Clostridium difficile” (J Med Chem, 2018).

These compounds were tested on Clostridioides difficile (assay: Antibacterial activity against Clostridium difficile R20291 assessed as inhibition of spore germination by measuring heat activated spore germination levels at 125 uM in presence of 6 mM taurocholate and 12 mM glycine measured every minute for 2 hrs by standard optical density assay relative to control).
Assay type: functional
Set-up: scale not given: the % may be the effect or the level left
Method in brief: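 R20291 spores were screened at a single 125 µM concentration, with germination followed as the fall in absorbance at 580 nm. Compounds not soluble at 125 µM by visual inspection were discarded. Inhibition is relative to untreated spore samples.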
In the case of `C[C@H](CCC(=O)NCc1ccc(S(N)(=O)=O)cc1)[C@H]1CC[C@H]2[C@@H]3[C@H](O)C[C@@H]4C[C@H](O)CC[C@]4(C)[C@H]3C[C@H](O)[C@]12C`, the Activity is reported as 109%. Compound `C[C@H](CCC(=O)Nc1cccc(S(=O)(=O)O)c1)[C@H]1CC[C@H]2[C@@H]3[C@H](O)C[C@@H]4C[C@H](O)CC[C@]4(C)[C@H]3C[C@H](O)[C@]12C` has an Activity of 102%. With `C[C@H](CCC(=O)NCCCO)[C@H]1CC[C@H]2[C@@H]3[C@H](O)C[C@@H]4C[C@H](O)CC[C@]4(C)[C@H]3C[C@H](O)[C@]12C` the Activity was 92%. `Cc1csc(NC(=O)CC[C@@H](C)[C@H]2CC[C@H]3[C@@H]4[C@H](O)C[C@@H]5C[C@H](O)CC[C@]5(C)[C@H]4C[C@H](O)[C@]23C)n1` showed an Activity of 84%. Compound `C[C@H](CCC(=O)Nc1ccc(NC(=O)OC(C)(C)C)cc1)[C@H]1CC[C@H]2[C@@H]3[C@H](O)C[C@@H]4C[C@H](O)CC[C@]4(C)[C@H]3C[C@H](O)[C@]12C` has an Activity of 100%. With `C[C@H](CCC(=O)NCCCN1C(=O)C(=O)c2ccccc21)[C@H]1CC[C@H]2[C@@H]3[C@H](O)C[C@@H]4C[C@H](O)CC[C@]4(C)[C@H]3C[C@H](O)[C@]12C` the Activity was 95%. Compound `COc1ccc(NC(=O)CC[C@@H](C)[C@H]2CC[C@H]3[C@@H]4[C@H](O)C[C@@H]5C[C@H](O)CC[C@]5(C)[C@H]4C[C@H](O)[C@]23C)c(OC)c1` has an Activity of 93%. In the case of `C[C@H](CCC(=O)NCc1ccc(N)cc1)[C@H]1CC[C@H]2[C@@H]3[C@H](O)C[C@@H]4C[C@H](O)CC[C@]4(C)[C@H]3C[C@H](O)[C@]12C`, the Activity is reported as 104%. For `COc1ccc(CCNC(=O)CC[C@@H](C)[C@H]2CC[C@H]3[C@@H]4[C@H](O)C[C@@H]5C[C@H](O)CC[C@]5(C)[C@H]4C[C@H](O)[C@]23C)c(OC)c1`, the Activity was 101%. In the case of `C[C@H](CCC(=O)Nc1cccc(C(N)=O)c1)[C@H]1CC[C@H]2[C@@H]3[C@H](O)C[C@@H]4C[C@H](O)CC[C@]4(C)[C@H]3C[C@H](O)[C@]12C`, the Activity is reported as 85%. In the case of `C[C@H](CCC(=O)NCc1ccccc1N)[C@H]1CC[C@H]2[C@@H]3[C@H](O)C[C@@H]4C[C@H](O)CC[C@]4(C)[C@H]3C[C@H](O)[C@]12C`, the Activity is reported as 95%. Compound `COc1ccc(CNC(=O)CC[C@@H](C)[C@H]2CC[C@H]3[C@@H]4[C@H](O)C[C@@H]5C[C@H](O)CC[C@]5(C)[C@H]4C[C@H](O)[C@]23C)c(OC)c1` has an Activity of 85%. Compound `C[C@H](CCC(=O)NCc1ccc([N+](=O)[O-])cc1)[C@H]1CC[C@H]2[C@@H]3[C@H](O)C[C@@H]4C[C@H](O)CC[C@]4(C)[C@H]3C[C@H](O)[C@]12C` has an Activity of 88%. `C[C@H](CCC(=O)NCCCCNC(=O)OC(C)(C)C)[C@H]1CC[C@H]2[C@@H]3[C@H](O)C[C@@H]4C[C@H](O)CC[C@]4(C)[C@H]3C[C@H](O)[C@]12C` was tested, and the Activity was 117%. `CCOC(=O)CCCNC(=O)CC[C@@H](C)[C@H]1CC[C@H]2[C@@H]3[C@H](O)C[C@@H]4C[C@H](O)CC[C@]4(C)[C@H]3C[C@H](O)[C@]12C` showed an Activity of 95%. `C[C@H](CCC(=O)NCCCN1C(=O)c2ccccc2C1=O)[C@H]1CC[C@H]2[C@@H]3[C@H](O)C[C@@H]4C[C@H](O)CC[C@]4(C)[C@H]3C[C@H](O)[C@]12C` gave an Activity of 82%. With `COC(=O)C(NC(=O)CC[C@@H](C)[C@H]1CC[C@H]2[C@@H]3[C@H](O)C[C@@H]4C[C@H](O)CC[C@]4(C)[C@H]3C[C@H](O)[C@]12C)C(C)C` (stereo partly specified) the Activity was 100%. With `C[C@H](CCC(=O)NCCC#N)[C@H]1CC[C@H]2[C@@H]3[C@H](O)C[C@@H]4C[C@H](O)CC[C@]4(C)[C@H]3C[C@H](O)[C@]12C` the Activity was 112%. `COc1cc(CNC(=O)CC[C@@H](C)[C@H]2CC[C@H]3[C@@H]4[C@H](O)C[C@@H]5C[C@H](O)CC[C@]5(C)[C@H]4C[C@H](O)[C@]23C)cc(OC)c1` showed an Activity of 99%. For `C[C@H](CCC(=O)Nc1cccc(NC(=O)OC(C)(C)C)c1)[C@H]1CC[C@H]2[C@@H]3[C@H](O)C[C@@H]4C[C@H](O)CC[C@]4(C)[C@H]3C[C@H](O)[C@]12C`, the Activity was 89%. `COc1cccc(NC(=O)CC[C@@H](C)[C@H]2CC[C@H]3[C@@H]4[C@H](O)C[C@@H]5C[C@H](O)CC[C@]5(C)[C@H]4C[C@H](O)[C@]23C)c1` gave an Activity of 55%. In the case of `C[C@H](CCC(=O)NCCc1cccs1)[C@H]1CC[C@H]2[C@@H]3[C@H](O)C[C@@H]4C[C@H](O)CC[C@]4(C)[C@H]3C[C@H](O)[C@]12C`, the Activity is reported as 93%. Compound `C[C@H](CCC(=O)NCc1ccccc1)[C@H]1CC[C@H]2[C@@H]3[C@H](O)C[C@@H]4C[C@H](O)CC[C@]4(C)[C@H]3C[C@H](O)[C@]12C` has an Activity of 70%. `C[C@H](CCC(=O)NCCN1CCCC1)[C@H]1CC[C@H]2[C@@H]3[C@H](O)C[C@@H]4C[C@H](O)CC[C@]4(C)[C@H]3C[C@H](O)[C@]12C` showed an Activity of 101%. `C[C@H](CCC(=O)NC(CCC(=O)O)C(=O)O)[C@H]1CC[C@H]2[C@@H]3[C@H](O)C[C@@H]4C[C@H](O)CC[C@]4(C)[C@H]3C[C@H](O)[C@]12C` (stereo partly specified) gave an Activity of 114%. In the case of `C[C@H](CCC(=O)NCCCN)[C@H]1CC[C@H]2[C@@H]3[C@H](O)C[C@@H]4C[C@H](O)CC[C@]4(C)[C@H]3C[C@H](O)[C@]12C.Cl`, the Activity is reported as 124%. `C[C@H](CCC(=O)Nc1ccc(O)cc1)[C@H]1CC[C@H]2[C@@H]3[C@H](O)C[C@@H]4C[C@H](O)CC[C@]4(C)[C@H]3C[C@H](O)[C@]12C` showed an Activity of 20%. With `C[C@H](CCC(=O)Nc1cccc(F)c1)[C@H]1CC[C@H]2[C@@H]3[C@H](O)C[C@@H]4C[C@H](O)CC[C@]4(C)[C@H]3C[C@H](O)[C@]12C` the Activity was 8%. For `C[C@H](CCC(=O)Nc1ccc(N)cc1)[C@H]1CC[C@H]2[C@@H]3[C@H](O)C[C@@H]4C[C@H](O)CC[C@]4(C)[C@H]3C[C@H](O)[C@]12C.Cl`, the Activity was 82%. `C[C@H](CCC(=O)NCCCCN)[C@H]1CC[C@H]2[C@@H]3[C@H](O)C[C@@H]4C[C@H](O)CC[C@]4(C)[C@H]3C[C@H](O)[C@]12C.Cl` was tested, and the Activity was 104%. Work on `C[C@H](CCC(=O)NCc1cccnc1)[C@H]1CC[C@H]2[C@@H]3[C@H](O)C[C@@H]4C[C@H](O)CC[C@]4(C)[C@H]3C[C@H](O)[C@]12C` yielded an Activity of 94%. `C[C@H](CCC(=O)NCCc1ccccc1)[C@H]1CC[C@H]2[C@@H]3[C@H](O)C[C@@H]4C[C@H](O)CC[C@]4(C)[C@H]3C[C@H](O)[C@]12C` showed an Activity of 104%. `CCOC(=O)c1cccc(NC(=O)CC[C@@H](C)[C@H]2CC[C@H]3[C@@H]4[C@H](O)C[C@@H]5C[C@H](O)CC[C@]5(C)[C@H]4C[C@H](O)[C@]23C)c1` was tested, and the Activity was 109%. In the case of `C[C@H](CCC(=O)NCCN1C(=O)c2ccccc2C1=O)[C@H]1CC[C@H]2[C@@H]3[C@H](O)C[C@@H]4C[C@H](O)CC[C@]4(C)[C@H]3C[C@H](O)[C@]12C`, the Activity is reported as 78%. Work on `COc1ccccc1NC(=O)CC[C@@H](C)[C@H]1CC[C@H]2[C@@H]3[C@H](O)C[C@@H]4C[C@H](O)CC[C@]4(C)[C@H]3C[C@H](O)[C@]12C` yielded an Activity of 8%. For `C[C@H](CCC(=O)NCC(c1ccccc1)c1ccccc1)[C@H]1CC[C@H]2[C@@H]3[C@H](O)C[C@@H]4C[C@H](O)CC[C@]4(C)[C@H]3C[C@H](O)[C@]12C`, the Activity was 101%. With `CCOC(=O)c1ccc(NC(=O)CC[C@@H](C)[C@H]2CC[C@H]3[C@@H]4[C@H](O)C[C@@H]5C[C@H](O)CC[C@]5(C)[C@H]4C[C@H](O)[C@]23C)cc1` the Activity was 105%. In the case of `C[C@H](CCC(=O)NC(Cc1ccccc1)C(=O)O)[C@H]1CC[C@H]2[C@@H]3[C@H](O)C[C@@H]4C[C@H](O)CC[C@]4(C)[C@H]3C[C@H](O)[C@]12C` (stereo partly specified), the Activity is reported as 108%. Work on `COC(=O)C(Cc1ccccc1)NC(=O)CC[C@@H](C)[C@H]1CC[C@H]2[C@@H]3[C@H](O)C[C@@H]4C[C@H](O)CC[C@]4(C)[C@H]3C[C@H](O)[C@]12C` (stereo partly specified) yielded an Activity of 84%. With `COc1ccc(NC(=O)CC[C@@H](C)[C@H]2CC[C@H]3[C@@H]4[C@H](O)C[C@@H]5C[C@H](O)CC[C@]5(C)[C@H]4C[C@H](O)[C@]23C)cc1` the Activity was 79%. In the case of `C[C@H](CCC(=O)NCc1ccc(Cl)c(Cl)c1)[C@H]1CC[C@H]2[C@@H]3[C@H](O)C[C@@H]4C[C@H](O)CC[C@]4(C)[C@H]3C[C@H](O)[C@]12C`, the Activity is reported as 111%. `C[C@H](CCC(=O)NCc1ccccn1)[C@H]1CC[C@H]2[C@@H]3[C@H](O)C[C@@H]4C[C@H](O)CC[C@]4(C)[C@H]3C[C@H](O)[C@]12C` showed an Activity of 93%.

These compounds were tested on Clostridioides difficile (assay: Antibacterial activity against Clostridium difficile R20291 assessed as inhibition of spore germination in presence of 6 mM taurocholate and 12 mM glycine measured every minute for 2 hrs by standard optical density assay).
Assay type: functional, organism-based
Method in brief: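 IC50 was determined on R20291 spores across a range of compound concentrations in sodium phosphate medium with 6 mM taurocholate and 12 mM glycine. Germination was read as the decrease in absorbance at 580 nm.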
`COc1cccc(NC(=O)CC[C@@H](C)[C@H]2CC[C@H]3[C@@H]4[C@H](O)C[C@@H]5C[C@H](O)CC[C@]5(C)[C@H]4C[C@H](O)[C@]23C)c1` gave an IC50 of 78 µM. `C[C@H](CCC(=O)Nc1ccc(O)cc1)[C@H]1CC[C@H]2[C@@H]3[C@H](O)C[C@@H]4C[C@H](O)CC[C@]4(C)[C@H]3C[C@H](O)[C@]12C` was tested, and the IC50 was 36 µM. In the case of `C[C@H](CCC(=O)Nc1cccc(F)c1)[C@H]1CC[C@H]2[C@@H]3[C@H](O)C[C@@H]4C[C@H](O)CC[C@]4(C)[C@H]3C[C@H](O)[C@]12C`, the IC50 is reported as 16 µM. With `COc1ccccc1NC(=O)CC[C@@H](C)[C@H]1CC[C@H]2[C@@H]3[C@H](O)C[C@@H]4C[C@H](O)CC[C@]4(C)[C@H]3C[C@H](O)[C@]12C` the IC50 was 9.8 µM.
